From ChEMBL document CHEMBL4190230, “Structurally Diverse Diterpenoids from Isodon scoparius and Their Bioactivity” (J Nat Prod, 2017) come the findings set out here.

Common to all, as to type: functional, cell-based
The subject of assay [1] is HL-60. Briefly: Antiproliferative activity against human HL60 cells after 48 hrs by MTS assay. Conditions: HL-60, 48 h. Put shortly: (§1)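 Cells grown in RPMI-1640 or DMEM with 10% FBS at 37 °C, 5% CO2. Seeded, 12 h at 37 °C, then 40 μM single-concentration screen, 48 h exposure, MTS read-out. Compounds reaching 50% growth inhibition retested at 0.064, 0.32, 1.6, 8 and 40 μM in triplicate; cisplatin and paclitaxel positive controls; IC50 by Reed and Muench method.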
On the technique in general: Formazan colour is commonly taken as a measure of viable cells.

Assay [2] relates to SW480. Briefly: Antiproliferative activity against human SW480 cells after 48 hrs by MTS assay. Conditions: SW480, 48 h. In a few lines: as §1
Assay [3] has as its system A549. Briefly: Antiproliferative activity against human A549 cells after 48 hrs by MTS assay. The conditions noted are these: A549, 48 h. In a few lines: as §1
The subject of assay [4] is MCF7. In words: Antiproliferative activity against human MCF7 cells after 48 hrs by MTS assay. The conditions noted are these: MCF7, 48 h. In a few lines: as §1
The test system of assay [5] is SMMC-7721. In words: Antiproliferative activity against human SMMC7721 cells after 48 hrs by MTS assay. Conditions: SMMC-7721, 48 h. In a few lines:
as §1

For assay [6], the system named is RAW264.7. In words: Inhibition of LPS-induced NO production in mouse RAW264.7 cells after 18 hrs by Griess assay. Conditions: RAW264.7, 18 h. Put shortly: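 RAW264.7 macrophages seeded at 1.5 × 10^5 cells/well, given serial dilutions (top 20 μM) in triplicate, then stimulated with 1 μg/mL LPS for 18 h. Supernatant nitrite measured with Griess reagent, 5 min, absorbance 570 nm. L-NMMA positive control; parallel MTS viability check to exclude cytotoxic interference.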
In general terms: Griess reagent forms a coloured azo dye with nitrite.

As usually defined, the IC50 is the concentration needed to halve the response being measured. As to `C=C1C(=O)[C@]23C[C@@]1(O)C[C@H](OC(C)=O)[C@H]2[C@@]1(C)[C@H](C[C@H]3O)[C@](C)(CO)CC[C@@H]1O`, the half-maximal inhibitory concentration (IC50) in assay [1], in assay [2], in assay [3], in assay [4] and in assay [5] was over 40 µM in each case.
Take `C=C1[C@@H](O)[C@@]23CC[C@@H]4C(C)(C)[C@@H](O)CC[C@@]4(C)[C@@H]2[C@@H](OC(C)=O)C[C@]1(O)C3`: the 50% inhibitory concentration (IC50) in assay [1], in assay [2], in assay [3], in assay [4] and in assay [5] was over 40 µM throughout.
For the molecule `C=C1[C@@H](O)[C@@]23CC[C@@H]4C(C)(C)[C@H](O)CC[C@@]4(C)[C@@H]2[C@@H](OC(C)=O)C[C@]1(O)C3`, the IC50 in assay [1], in assay [2], in assay [3], in assay [4] and in assay [5] was over 40 µM throughout.
In the case of `C=C1C(=O)[C@]23C[C@@]1(O)C[C@H](OC(C)=O)[C@H]2[C@@]1(C)[C@H](C[C@H]3O)[C@](C)(COC(C)=O)CC[C@@H]1O`, the 50% inhibitory concentration (IC50) in assay [6] turned out to be 1.8 µM; in assay [1] it was 3.2 µM; in assay [2] it was 1.3 µM; in assay [3], 13.4 µM; in assay [4], 4.8 µM; in assay [5], 3.9 µM.
With `CNC(=N)NCCC[C@H](N)C(=O)O` [TILARGININE ACETATE], the half-inhibitory concentration (IC50) in assay [6] is 39.9 µM.
Consider `C=C1C(=O)[C@@]23CC[C@@H]4C(C)(C)[C@@H](O)CC[C@@]4(C)[C@@H]2[C@@H](OC(C)=O)C[C@]1(O)C3`, for which the IC50 in assay [6] came to 1 µM; in assay [1] it was 1 µM; in assay [2], 0.9 µM; in assay [3] it was 4.4 µM; in assay [4] it was 2.9 µM; in assay [5] it was 1.5 µM.
Take `C=C1[C@@H](O)[C@@]23CC[C@@H]4[C@@](C)(CO)CCC[C@@]4(C)[C@@H]2[C@@H](O)C[C@]1(O)C3`: the IC50 in assay [1], in assay [2], in assay [3], in assay [4] and in assay [5] was over 40 µM throughout.
As for `C=C1[C@@H](O)[C@@]23CC[C@H]4[C@@](C)(CCC[C@@]4(C)C=O)[C@@H]2[C@@H](OC(C)=O)C[C@]1(O)C3`, the IC50 in assay [1], in assay [2], in assay [3], in assay [4] and in assay [5] was over 40 µM throughout.
In the case of `CC(=O)O[C@H]1C(=O)[C@@]2(C)[C@H]([C@H](OC(=O)c3ccccc3)[C@]3(O)C[C@H](OC(=O)[C@H](O)[C@@H](NC(=O)c4ccccc4)c4ccccc4)C(C)=C1C3(C)C)[C@]1(OC(C)=O)CO[C@@H]1C[C@@H]2O` [PACLITAXEL], the 50% inhibitory concentration (IC50) in assay [1], in assay [2], in assay [3], in assay [4] and in assay [5] was under 0.008 µM throughout.
In the case of `C=C1[C@@H](O)[C@@]23CC[C@@H]4[C@@](C)(CO)CCC[C@@]4(C)[C@@H]2[C@@H](OC(C)=O)C[C@]1(O)C3`, the IC50 in assay [1], in assay [2], in assay [3], in assay [4] and in assay [5] was over 40 µM each time.
Consider `C=C1[C@@H](O)[C@@]23CC[C@@H]4C(C)(C)[C@H](O)CC[C@@]4(C)[C@@H]2[C@@H](O)C[C@]1(O)C3`, for which the 50% inhibitory concentration (IC50) in assay [1], in assay [2], in assay [3], in assay [4] and in assay [5] was over 40 µM each time.
`C=C1C(=O)[C@]23C[C@@]1(O)C[C@H](OC(C)=O)[C@H]2[C@@]1(C)[C@H](C[C@H]3O)C(C)(C)CC[C@@H]1O`: the IC50 in assay [6] came to 3.1 µM; in assay [1] it was 7 µM; in assay [2] it was 2.5 µM; in assay [3] it was 19.6 µM; in assay [4], 11 µM; in assay [5], 4.7 µM.
For the molecule `C[C@@]1(CO)CCC[C@@]2(C)[C@H]1C[C@@H](O)C1=CC(=O)CC[C@@]12O`, the IC50 in assay [1], in assay [2], in assay [3], in assay [4] and in assay [5] was over 40 µM in each case.
